Measurements pooled from the literature.
≈ marks a conversion by molar mass, not a printed value.

CCCCCCCCCCCC(=O)OC[C@@H](COP(=O)(O)OCCNC(=O)c1ccc(Cn2c(=O)[nH]c3c(N)nc(OCCOC)nc32)cc1)OC(=O)CCCCCCCCCCC
MTD (general toxicity; mouse; intravenous): 150 mg/kg

CC(=O)N[C@@H](CC(N)=O)C(=O)N[C@@H](CCCNC(=N)N)C(=O)N[C@@H](CC(C)C)C(=O)N[C@H]1CSSC[C@@H](C(=O)N[C@H](C(N)=O)[C@@H](C)O)NC(=O)[C@H](CCCNC(=N)N)NC(=O)[C@H](Cc2c[nH]cn2)NC(=O)[C@H](Cc2cccc3ccccc23)NC(=O)CNC(=O)[C@H](Cc2c[nH]c3ccccc23)NC(=O)[C@H](CC(=O)O)NC(=O)[C@H](CCC(N)=O)NC(=O)[C@H](Cc2c[nH]c3ccccc23)NC(=O)[C@H](C(C)C)NC1=O
solubility (PBS; pH 7.4): 340 µg/mL (≈ 169 µM)

Cc1ncc(C)n2nc(/C=C/c3nc(N4CCCC4)cc(N4CCOCC4)n3)nc12
Tmax (male beagle dog, plasma; oral, 0.3 mg/kg): 1.2 h

Nc1ncc(-c2nc(N3CCOCC3)nc(N3CCOCC3)n2)c(C(F)F)n1
thermodynamic solubility (shake flask; FeSSIF; 24 h): 13.9 µM (≈ 5.48 µg/mL)

COc1ccnc(C(=O)N[C@H]2COC(=O)[C@H](Cc3ccccc3)[C@@H](OC(=O)C(C)C)[C@H](C)OC2=O)c1OCOC(=O)C(C)C
pKa: 2.4

C[C@H](N)Cn1ncc2ccc3c(c21)CCCO3
pKa (potentiometric; water): 8.45

CCCC(CCC)NC(=O)c1ccc2c(c1)OCO2
MTD (general toxicity; Swiss mouse; intraperitoneal): 700 mg/kg

COc1ccc(C2=Nn3c(nnc3-c3cc(-c4ccc(Cl)cc4)n[nH]3)SC2C)cc1 (stereo not shown)
MTD (general toxicity; mouse; intravenous, 4 mg/kg, single dose): 4 mg/kg

CC(=O)N[C@@H](CC(N)=O)C(=O)N[C@@H](CC(N)=O)C(=O)N[C@@H](CC(C)C)C(=O)N[C@H]1CSSC[C@@H](C(=O)N[C@H](C(N)=O)[C@@H](C)O)NC(=O)[C@H](CCCNC(=N)N)NC(=O)[C@H](Cc2c[nH]cn2)NC(=O)[C@H](Cc2cccc3ccccc23)NC(=O)CNC(=O)[C@H](Cc2c[nH]c3ccccc23)NC(=O)[C@H](CC(=O)O)NC(=O)[C@H](CCC(N)=O)NC(=O)[C@H](Cc2cccc3ccccc23)NC(=O)[C@H](C(C)C)NC1=O
solubility (PBS; pH 7.4): 270 µg/mL (≈ 136 µM)

N=c1c2c(-c3ccccc3)c(-c3ccccc3)n(Cc3ccccc3)c2ncn1[C@H]1CC[C@H](O)CC1
Tmax (male beagle dog, plasma; oral, 1 mg/kg, single dose): ~15 h

Cc1cc(C)nc(Nc2ncc(C(=O)NCCc3c(C)[nH]c4ccccc34)cn2)c1
pKa: 5.8

C=C(CC)C(=O)c1ccc(OCC(=O)O)c(Cl)c1Cl
MTD (general toxicity; mouse; intraperitoneal): 30 mg/kg

CC(C)(C)c1cc(NC(=O)Nc2ccc(Oc3ccnc4[nH]c(=O)cnc34)cc2F)n(-c2ccccc2)n1
MTD (general toxicity; CD-1 mouse; oral, single dose): 40 mg/kg
